Bioassay records (PubChem)
In the library only some 1.7% were active in any assay of this set; here they are far more common.
CAL PDZ FP-1 = CAL PDZ (human) peptide binding inhibition. AID 602252. 300,000 compounds, 0.92% hits. inhibition, % at 24.9 µM. purified CAL PDZ, TMR-peptide fluorescence polarization, 1 h. Q9HD26;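 active = mean inhibition of at least 30% with at least half of replicates also reaching 30%; inconclusive = no clear call, values can overlap the other calls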
Keap1 Nrf2 FP = Keap1-Nrf2 (human) interaction inhibition | Q14145 | Keap1 Kelch-Nrf2 peptide fluorescence polarization, 1536-well | inhibition, % at 9.4 µM | 340,000 compounds, 0.15% hits | AID 504523; in the data active = inhibition above about 12%; inconclusive = no clear call, values can overlap the other calls; inactive = below about 7.3%;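 note: human Keap1 Kelch domain with fluorescein labeled Nrf2 9mer peptide probe; higher means more block of Keap1 binding to Nrf2 peptide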
Target sequence (Q14145 whole entry, looked up, the tested form may be a part): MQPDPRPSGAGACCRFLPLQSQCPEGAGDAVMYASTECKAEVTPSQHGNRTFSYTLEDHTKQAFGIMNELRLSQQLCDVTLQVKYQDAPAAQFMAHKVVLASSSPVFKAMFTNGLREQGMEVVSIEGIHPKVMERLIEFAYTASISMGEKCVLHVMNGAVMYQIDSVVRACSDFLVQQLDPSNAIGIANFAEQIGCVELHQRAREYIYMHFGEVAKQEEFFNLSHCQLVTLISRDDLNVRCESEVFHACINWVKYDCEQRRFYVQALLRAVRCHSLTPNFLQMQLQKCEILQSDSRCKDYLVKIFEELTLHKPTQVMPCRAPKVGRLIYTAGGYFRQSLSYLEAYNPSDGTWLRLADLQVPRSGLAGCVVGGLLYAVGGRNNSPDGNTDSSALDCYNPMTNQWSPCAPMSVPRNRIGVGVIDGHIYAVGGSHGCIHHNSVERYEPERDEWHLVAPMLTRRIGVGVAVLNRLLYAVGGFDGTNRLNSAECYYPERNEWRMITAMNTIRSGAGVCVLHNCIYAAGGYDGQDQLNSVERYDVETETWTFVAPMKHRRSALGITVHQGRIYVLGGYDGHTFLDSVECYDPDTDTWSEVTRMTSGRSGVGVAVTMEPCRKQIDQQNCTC
A3G deaminase = APOBEC3G (human) deaminase inhibition; Q9HC16; recombinant A3G, ssDNA deamination FAM/TAMRA fluorescence; inhibition, % at 20 µM; 330,000 compounds, 0.28% hits;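 active = inhibition of at least 40% at 20 µM, with no more than 30% in the related APOBEC3A deaminase screen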
LANA DNA inh = blocks KSHV LANA C-terminal domain binding to DNA | 340,000 compounds, 0.078% hits | AID 504423 | MBP-C-LANA/FAM-LBS DNA binding, fluorescence polarization | inhibition, % at 9 µM;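 active = highest replicate inhibition at or above 60% at 9 µM, even if other replicates fall short; inactive = all replicates below 60% inhibition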
APOBEC3A inh = inhibitors of human APOBEC3A DNA deaminase. AID 493011. P31941. recombinant A3A, FAM/TAMRA ssDNA deamination fluorescence. inhibition, % at 20 µM. 330,000 compounds, 0.41% hits;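 active = at least 40% inhibition at 20 µM here, with at most 30% in a related deaminase screen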
CAL PDZ FP-2 = inhibitors of human CAL PDZ peptide binding. 330,000 compounds, 0.02% hits. purified CAL PDZ, TMR-peptide fluorescence polarization, 1 h. inhibition, % at 20 µM. Q9HD26;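 active = highest replicate inhibition of at least 40%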
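Control set: unlabelled peptide and DMSO controls / Material: purified CerCALP PDZ construct / Timing: 1 h incubation at room temperature before polarization reading / Doses: 20 µM, one dose / Detection: fluorescence polarization (mP)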
Each line names hits and unclear results; the compound was inactive in the other large screens.

O=C(NCc1ccc2c(c1)OCO2)c1ccc(Cl)nc1	CAL PDZ FP-1 98.9
Cc1cc(C)cc(-n2ncc3c2CCCC3NC(=O)C2CCC2)c1 (centres undefined)	CAL PDZ FP-1 52.9
N#CC1(C#N)C(c2ccccc2)OC23CCCCCC2C1(C#N)C(=N)O3 (centres undefined)	none
CCc1cccc(C)c1NC(=O)COC(=O)c1cc([N+](=O)[O-])ccc1N1CCOCC1	none (no result: CAL PDZ FP-1)
O=C1CS/C(=N/N=C/c2ccccc2)N1c1ccc(O)cc1	CAL PDZ FP-1 79.4 (no result: CAL PDZ FP-2)
COc1cc2c(cc1OC)C(c1ccc(Br)cc1)CC(=O)N2 (centres undefined)	CAL PDZ FP-1 62.3 (no result: CAL PDZ FP-2)
N#CCCN(Cc1ccccc1)C(=O)c1cccs1	CAL PDZ FP-1 active
Cn1cc(S(=O)(=O)N2CCOCC2)cc1C(=O)O	none
COc1ccc(NC(=O)c2cc3ccccc3o2)cc1OC	none
CN1CCN(S(=O)(=O)c2cccc(C(=O)N3CCN(c4ccccc4)CC3)c2)CC1	none
Cc1ccc(N2CC(C(=O)OCC(=O)Nc3ccccc3C)CC2=O)cc1 (centres undefined)	none
CN(CC(=O)Nc1ccc(Cl)cc1)S(=O)(=O)c1ccc2c(c1)n(C)c(=O)c(=O)n2C	CAL PDZ FP-1 active
COc1ccc(OC)c(NC(=O)c2ccc(NC(C)=O)cc2)c1	none
Cc1cccc(NC(=S)N2CCN(c3ccc(F)cc3)CC2)c1	none
Cc1nn(C)cc1C(C)Nc1nc2nonc2nc1N1CCCCC1 (centres undefined)	none
CC(NC(=O)COC(=O)c1ccc2c(=O)n3c(nc2c1)CCCCC3)c1ccccc1 (centres undefined)	none
O=C(Nn1cnc2ccccc2c1=O)c1ccc(Cl)c([N+](=O)[O-])c1	none
Cc1cccc(N2CCN(CC3CCCCC3)CC2)c1C	CAL PDZ FP-1 47.2
Cn1ncc(=S)[nH]c1=S	CAL PDZ FP-1 84.6 (no result: A3G deaminase, APOBEC3A inh)
O=C(CCc1ccc(Oc2cc([N+](=O)[O-])cc([N+](=O)[O-])c2)cc1)N1CCCCC1	none
O=C(NCC(c1ccco1)N1CCOCC1)c1ccc(F)cc1 (centres undefined)	none
Cc1cc(C(=O)NCc2ccc3c(c2)OCO3)ccc1[N+](=O)[O-]	CAL PDZ FP-1 68.9 (no result: CAL PDZ FP-2)
CCc1ccc(-c2nc(CS(=O)CC(=O)NCc3ccccc3)c(C)o2)cc1 (centres undefined)	CAL PDZ FP-1 70.6
Cc1ccc(-c2nn(C)c(=O)c3ccccc23)cc1CN1CCCCC1	CAL PDZ FP-1 47.3
COC(=O)c1[nH]c2cc(C)ccc2c1NC(=O)CN1CCc2cc(OC)c(OC)cc2C1	none
O=C(NCCc1ccccc1C(F)(F)F)C1CCC(=O)N(CCCN2CCCC2=O)C1 (centres undefined)	CAL PDZ FP-1 51.6
O=S(=O)(c1ccccc1)c1nc(-c2ccco2)oc1N1CCCCC1	CAL PDZ FP-1 42.4
Cn1cc([N+](=O)[O-])c(C(=O)NCc2ccccc2)n1	CAL PDZ FP-1 30.2
N#C/C(=C\c1ccncc1)C(N)=O	none
O=C(NCC1CCOCC1)C1CCC(=O)N(Cc2cccc(C(F)(F)F)c2)C1 (centres undefined)	CAL PDZ FP-1 32.3
CNc1nc(Nc2ccccc2)nc(OCC(F)(F)F)n1	none
CC1(C)CC(=O)C(CC(=O)NC2CCCc3ccccc32)C(=O)C1 (centres undefined)	CAL PDZ FP-1 106.3
O=C(NCc1csc(-c2cccs2)n1)C1CCCCC1	CAL PDZ FP-1 32.6
CC(COc1ccccc1)OC(=O)Nc1ccccc1 (centres undefined)	CAL PDZ FP-1 60.9 (no result: A3G deaminase, APOBEC3A inh)
Cc1ccc(-c2csc3ncnc(SCC(=O)NCC4CCCO4)c23)cc1 (centres undefined)	CAL PDZ FP-1 32.9
COc1cc2c(cc1NS(=O)(=O)N1CCCCC1)oc1ccccc12	none
COc1ccc(CCN2CC(C(=O)NCCN3CCOC3=O)CCC2=O)cc1 (centres undefined)	none
CCOc1ccccc1N1C(=O)CN(Cc2ccc(OC)c(OC)c2)C1=S	CAL PDZ FP-1 47.8 (no result: CAL PDZ FP-2)
O=C(CCCN1C(=O)/C(=C\c2ccccc2)SC1=S)Nc1ccc(O)cc1C(=O)O	CAL PDZ FP-1 77.0
CCCCn1c(=O)c(CCC(=O)OCC(=O)NC(=O)NCCOC)nc2ccccc21	none
Cc1ccccc1NC(=O)c1cccc(N2C(=O)C3C4CC(C(Br)C4Br)C3C2=O)c1 (centres undefined)	none
CN(C)c1ccc(NC(=O)Nc2ccc3c(c2)nnn3C)cc1	CAL PDZ FP-1 42.6
COc1cc(OC)cc(C(=O)N2CCC(C(=O)NCCc3ccccc3)CC2)c1	none
